Assay results from ChEMBL document CHEMBL3797154, “Design and Synthesis of 1-((1,5-Bis(4-chlorophenyl)-2-methyl-1H-pyrrol-3-yl)methyl)-4-methylpiperazine (BM212) and N-Adamantan-2-yl-N'-((E)-3,7-dimethylocta-2,6-dienyl)ethane-1,2-diamine (SQ109) Pyrrole Hybrid Derivatives: Discovery of Potent Antitubercular Agents Effective against …” (J Med Chem, 2016).
In brackets after ≈: the same amount, converted by molar mass. Activity calls are given as the source filed them. The calls are words filed in the database; no cut-off is given here.

Experiments:
[1] = Cytotoxic activity against mouse RAW264.7 cells assessed as reduction in cell viability incubated for 48 hrs by […] based assay
Outline: (§1)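 RAW264.7 or THP-1 cells were grown in RPMI-1640 with 10% FBS and seeded at 10^5 cells/mL. Compound was two-fold serially diluted from a 50 mg/mL stock, with a solvent-control row. Plates were held 48 h at 37 °C in 5% CO2. Wells were washed twice with PBS, with centrifugation between washes for THP-1, then given fresh RPMI plus 0.01% […]. After overnight incubation, fluorescence was read at 560/590 nm and GIC50 derived.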

[2] = system: Mycolicibacterium smegmatis; test: Antimycobacterial activity against Mycobacterium smegmatis str. MC2 155 ATCC 700084 assessed as inhibition of mycobacterial growth incubated for 24 hrs by MABA method; format: functional; conditions: MC2 155 ATCC 700084, 24 h
[3] = Cytotoxic activity against human THP1 cells assessed as reduction in cell viability incubated for 48 hrs by […] based assay; set-up: species or system THP-1; conditions: for GI50 at 48 h: THP1 cells; for GI50: thp-1, 48 h; outline: as §1
[4] = system: Mycolicibacterium aurum; test: Antimycobacterial activity against Mycobacterium aurum ATCC 23366 assessed as inhibition of mycobacterial growth at 500 ug/ml incubated for 4 days; format: functional, organism-based
Outline: (§2)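 HT-SPOTi agar dilution: two-fold serial dilutions of compound were mixed into Middlebrook 7H10 agar with 0.05% glycerol and 10% OADC, giving a final range of 500–0.5 µg/mL. Each well was spotted with 2x10^3 CFU of early-to-mid-log culture. Plates were incubated at 35 or 37 °C until spots appeared in control wells. Controls were DMSO-only and isoniazid. The MIC was read, in triplicate.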

[5] = system: Mycolicibacterium aurum; test: Inhibition of multidrug resistance efflux pump in Mycobacterium aurum ATCC 23366 assessed as inhibition of ethidium bromide efflux by measuring relative fluorescence units for ethidium bromide accumulation at 1/4 times MIC incubated for 60 mins by fluorimetric assay
Outline: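 Whole-cell efflux assay: early-log cells (OD600 ~0.8) adjusted to OD600 0.4, washed into PBS; 4-6x10^7 bacteria/mL with 0.4% glucose, 0.5 mg/L ethidium bromide substrate and compound at 1/4x MIC. Fluorescence ex 544/em 590 nm at 37 °C every minute for 60 min; accumulation scored 0-4 by relative fluorescence bands. Verapamil positive, PBS negative control.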

[6] = system: Mycolicibacterium aurum; test: Antimycobacterial activity against Mycobacterium aurum ATCC 23366 assessed as inhibition of mycobacterial growth incubated for 4 days; format: functional; outline: as §2
[7] = system: Mycobacterium tuberculosis; test: Antimycobacterial activity against Mycobacterium tuberculosis H37Rv ATTC 27294 assessed as inhibition of mycobacterial growth at 500 ug/ml incubated for 7 days; format: functional, organism-based
Outline: (§3)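 MIC by HT-SPOTi on Middlebrook 7H10 agar with 0.05% (v/v) glycerol and 10% (v/v) OADC in 96-well format. Compounds dissolved at 50 mg/mL (stock), two-fold serial dilutions, final 500-0.5 µg/mL. Each well spotted with 2 µL early-to-midlog culture (2x10^3 CFU), incubated at 37 °C until distinct spots in control wells. DMSO-only and isoniazid controls; triplicate.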

[8] = system: Mycobacterium tuberculosis; test: Antimycobacterial activity against Mycobacterium tuberculosis H37Rv ATTC 27294 assessed as inhibition of mycobacterial growth incubated for 7 days; format: functional; outline: as §3
[9] = system: Mycobacterium tuberculosis; test: Antimycobacterial activity against Mycobacterium tuberculosis mc'2-7000x assessed as inhibition of mycobacterial growth; format: functional
[10] = system: Mycobacterium tuberculosis; test: Antimycobacterial activity against Mycobacterium tuberculosis mc'2-7000x assessed as inhibition of mycobacterial growth at 500 ug/ml; format: functional, organism-based
[11] = system: Mycobacterium tuberculosis; test: Antimicrobial activity against Mycobacterium tuberculosis; format: functional
[12] = Selectivity index, ratio of GIC50 for cytotoxicity against human THP1 cells to MIC for Mycobacterium tuberculosis H37Rv ATTC 27294; format: toxicity, cell-based, THP-1; conditions: read-out: Selectivity Index
Outline: (§4)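 SI = GIC50 / H37Rv MIC (agar spot assay). GIC50 from cells in RPMI-1640 + 10% FBS, 37 °C, 5% CO2; 10^5 cells/mL added to two-fold compound dilutions from 50 mg/mL stock, solvent control row. 48 h exposure, washes (THP-1 centrifuged), fresh medium plus 0.01% […], overnight; fluorescence ex 560/em 590 nm.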

[13] = Selectivity index, ratio of GIC50 for cytotoxicity against mouse RAW264.7 cells to MIC for Mycobacterium tuberculosis H37Rv ATTC 27294; format: toxicity, cell-based; conditions: read-out: Selectivity Index; outline: as §4

Compound	GI50 at 48 h [1] [mg/L]	MIC [2] [mg/L]	GI50 at 48 h [3] [mg/L]	growth inhibition (GI) [4]	Activity [5] [RFU]	MIC [6]	growth inhibition (GI) [7]	MIC [8]	MIC [9]	growth inhibition (GI) [10]	MIC ([8]; H37Rv ATTC 27294, 168 h) [mg/L]	GI50 [3]	MIC ([6]; ATCC 23366, 96 h) [mg/L]	MIC [11] [µM]	selectivity ratio [12]	selectivity ratio [13]
Cc1cc(CNOCc2ccccc2)c(C)n1-c1ccc(Cl)cc1	133 (≈ 390 µM)	> 64	67 (≈ 197 µM)	inactive	2	inactive	inactive	inactive	> 64 mg/L							
Cc1cc(/C=N\OCc2ccccc2)c(C)n1-c1ccc(F)cc1									inactive	inactive	25 (≈ 77.5 µM)					
CC(C)=CCC/C(C)=C/CNCCNC1C2CC3CC(C2)CC1C3 (stereo not drawn) [SQ109]		4 (≈ 12.1 µM)			2				2 mg/L (≈ 6.05 µM)		0.51 (≈ 1.54 µM)	Not Active	7.8 (≈ 23.6 µM)	0.5 (≈ 0.165 µg/mL)		
NNC(=O)c1ccncc1 [ISONIAZID]									inactive	inactive	0.24 (≈ 1.75 µM)	Not Active				
Cc1cc(CNOCc2ccccc2)c(C)n1-c1ccc(F)cc1	123 (≈ 379 µM)	> 64	292 (≈ 900 µM)	inactive	4	inactive			> 64 mg/L		> 125				< 2.3	< 1
